≈ marks a conversion by molar mass, not a printed value. Calls of active or inactive are those of the source. The rule behind the calls is not given here.
Columns and labels:
Plasmodium falciparum [1] = experiment: Antimalarial activity against Plasmodium falciparum D6 after 72 hrs by alamar blue assay; assay type: functional, organism-based; settings: D6, 72 h
Histone deacetylase [2] = experiment: Inhibition of HDAC in human HeLa cell nuclear extracts; assay type: protein assay
[3] = Selectivity index, ratio of IC50 for african green monkey (Cercopithecus aethiops) Vero cells to IC50 for Plasmodium falciparum D6
[4] = molecular target: T1, Protein deacetylase HDAC6 (Homo sapiens, UniProt Q9UBN7); experiment: Inhibition of HDAC6
T1 sequence (Q9UBN7 whole entry): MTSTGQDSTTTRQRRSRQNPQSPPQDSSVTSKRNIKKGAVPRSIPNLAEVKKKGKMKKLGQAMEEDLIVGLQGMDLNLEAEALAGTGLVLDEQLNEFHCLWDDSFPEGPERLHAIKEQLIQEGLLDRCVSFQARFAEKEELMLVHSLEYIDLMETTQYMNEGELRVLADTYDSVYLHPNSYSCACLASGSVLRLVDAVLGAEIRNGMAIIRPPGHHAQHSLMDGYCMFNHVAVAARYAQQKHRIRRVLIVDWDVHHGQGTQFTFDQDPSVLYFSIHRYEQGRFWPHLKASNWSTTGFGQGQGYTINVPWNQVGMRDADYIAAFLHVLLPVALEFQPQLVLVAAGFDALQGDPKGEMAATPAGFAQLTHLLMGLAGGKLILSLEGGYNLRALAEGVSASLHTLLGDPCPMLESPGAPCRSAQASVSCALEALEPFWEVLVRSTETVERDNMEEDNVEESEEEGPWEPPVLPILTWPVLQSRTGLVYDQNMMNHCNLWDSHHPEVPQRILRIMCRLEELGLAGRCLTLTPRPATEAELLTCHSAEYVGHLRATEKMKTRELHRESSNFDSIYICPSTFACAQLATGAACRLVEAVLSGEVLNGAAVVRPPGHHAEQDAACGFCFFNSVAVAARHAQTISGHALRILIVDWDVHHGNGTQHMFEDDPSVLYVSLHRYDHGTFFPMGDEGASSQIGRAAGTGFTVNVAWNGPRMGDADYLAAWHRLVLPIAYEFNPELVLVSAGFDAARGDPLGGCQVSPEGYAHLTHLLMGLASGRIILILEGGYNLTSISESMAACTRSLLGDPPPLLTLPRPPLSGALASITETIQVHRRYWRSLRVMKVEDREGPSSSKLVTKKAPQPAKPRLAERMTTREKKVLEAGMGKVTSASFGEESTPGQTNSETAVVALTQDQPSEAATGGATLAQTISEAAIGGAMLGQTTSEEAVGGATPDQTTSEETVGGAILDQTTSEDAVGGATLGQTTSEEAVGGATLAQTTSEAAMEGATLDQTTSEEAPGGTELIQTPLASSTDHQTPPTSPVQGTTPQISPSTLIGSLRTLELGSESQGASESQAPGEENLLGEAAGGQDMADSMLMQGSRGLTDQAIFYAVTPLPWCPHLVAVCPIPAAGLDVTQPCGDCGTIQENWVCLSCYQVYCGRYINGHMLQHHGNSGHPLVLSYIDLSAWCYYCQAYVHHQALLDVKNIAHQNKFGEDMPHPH

[5] = Selectivity index, ratio of IC50 for african green monkey (Cercopithecus aethiops) Vero cells to IC50 for Plasmodium falciparum W2
Histone deacetylase [6] = molecular target: T2, Histone deacetylase (Plasmodium falciparum, UniProt Q9XYC7); experiment: Inhibition of Plasmodium falciparum HDAC1
T2 sequence (Q9XYC7 whole entry): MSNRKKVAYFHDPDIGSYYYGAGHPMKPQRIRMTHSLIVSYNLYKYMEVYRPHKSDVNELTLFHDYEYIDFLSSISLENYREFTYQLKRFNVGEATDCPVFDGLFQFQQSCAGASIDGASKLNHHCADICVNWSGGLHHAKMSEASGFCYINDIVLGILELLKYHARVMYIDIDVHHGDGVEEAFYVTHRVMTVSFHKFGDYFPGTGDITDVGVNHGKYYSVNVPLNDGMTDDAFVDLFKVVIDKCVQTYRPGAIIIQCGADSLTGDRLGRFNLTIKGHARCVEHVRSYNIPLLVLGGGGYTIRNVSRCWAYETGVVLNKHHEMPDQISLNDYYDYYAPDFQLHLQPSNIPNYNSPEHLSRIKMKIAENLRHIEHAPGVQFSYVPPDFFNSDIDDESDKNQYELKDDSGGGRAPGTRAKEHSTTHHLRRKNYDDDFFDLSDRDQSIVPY

A549 = experiment: Antiproliferative activity against human A549 cells after 72 hrs by MTS assay; assay type: functional
In short: (§1)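 Cells kept at 37 °C, 5% CO₂ in recommended media; seeded in 96-well plates the day before, grown at least 24 h, then dosed 72 h with compounds diluted from 1000X DMSO stocks to give 0.1% DMSO final. MTS reagent added for 2 h; absorbance read at 490 nm; EC50 is concentration giving 50% loss of viability.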

Histone deacetylase 8 = molecular target: T3, Histone deacetylase 8 (Homo sapiens, UniProt Q9BY41); experiment: Inhibition of HDAC8
T3 sequence (Q9BY41 whole entry): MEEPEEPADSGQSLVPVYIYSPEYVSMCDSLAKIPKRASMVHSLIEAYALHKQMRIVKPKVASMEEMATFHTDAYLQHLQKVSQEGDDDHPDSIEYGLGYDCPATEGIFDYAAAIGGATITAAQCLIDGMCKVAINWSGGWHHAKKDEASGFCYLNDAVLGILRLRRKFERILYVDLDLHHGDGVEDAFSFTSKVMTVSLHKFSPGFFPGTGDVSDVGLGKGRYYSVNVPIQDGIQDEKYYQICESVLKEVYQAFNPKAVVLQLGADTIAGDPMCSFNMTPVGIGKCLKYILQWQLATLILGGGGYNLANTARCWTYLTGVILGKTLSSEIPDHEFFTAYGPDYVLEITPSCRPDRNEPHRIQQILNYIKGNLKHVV

Plasmodium falciparum [7] = experiment: Antimalarial activity against Plasmodium falciparum W2 after 72 hrs by alamar blue assay; assay type: functional, organism-based; settings: W2, 72 h
[8] = Selectivity ratio IC50 for HDAC8 to IC50 for HDAC in human HeLa cells nuclear extract; assay type: cell-based; set-up: reference not given here
DU-145 = experiment: Antiproliferative activity against human DU145 cells after 72 hrs by MTS assay; assay type: functional; in short: as §1
Leishmania donovani [9] = experiment: Antileishmanial activity against Leishmania donovani promastigotes after 72 hrs by alamar blue assay; assay type: functional, organism-based
MCF7 = experiment: Antiproliferative activity against human MCF7 cells after 72 hrs by MTS assay; assay type: functional; in short: as §1
[10] = Antiproliferative activity against human Hs1.Lu cells after 72 hrs by MTS assay; assay type: cell-based
Leishmania donovani [11] = test system: Leishmania donovani
[12] = Leishmania donovani, 72 h, read-out: IC50

| SMILES | IC50 (Plasmodium falciparum [1]) [µg/mL] | IC50 (Histone deacetylase [2]) [nM] | selectivity ratio ([3]; vero) | IC50 [4] [nM] | selectivity ratio ([5]; vero) | IC50 (Histone deacetylase [6]) [nM] | Activity (A549) [µM] | IC50 (Histone deacetylase 8) [nM] | IC50 (Plasmodium falciparum [7]) [µg/mL] | Ratio IC50 [8] | Activity (DU-145) [µM] | IC90 (Leishmania donovani [9]; Leishmania donovani, 72 h) [µg/mL] | IC50 (Leishmania donovani [9]; [12]) [µg/mL] | Activity (MCF7) [µM] | Activity [10] [µM] | selectivity ratio ([3]; Vero cells) | selectivity ratio ([5]; Vero cells) | IC90 (Leishmania donovani [11]) | IC50 (Leishmania donovani [9]) |
| --- | --- | --- | --- | --- | --- | --- | --- | --- | --- | --- | --- | --- | --- | --- | --- | --- | --- | --- | --- |
| C[C@@H]1CC[C@H]2[C@@H](C)C(=O)O[C@@H]3O[C@@]4(C)CC[C@@H]1[C@]32OO4 [ARTEMISININ] | 0.0066 (≈ 0.0234 µM) | – | – | – | – | – | – | – | – | – | – | – | – | – | – | – | – | – | – |
| CC[C@H]1OC(=O)[C@H](C)C(=O)[C@H](C)[C@@H](O[C@@H]2O[C@H](C)C[C@H](N(C)Cc3ccc(-c4cn(CCCCCCCCCC(=O)NO)nn4)cc3)[C@H]2O)[C@](C)(OC)C[C@@H](C)C2=NCCN3C(=O)O[C@@]1(C)[C@H]3[C@H]2C | 1.19 (≈ 1.24 µM) | 208.2 | > 4 | 3200 | > 5.3 | 304 | 2.81 | 4560 | 0.897 (≈ 0.928 µM) | 21.9 | 4.83 | 23.7 (≈ 24.5 µM) | 4.8 (≈ 4.97 µM) | 3.68 | > 10 | – | – | – | – |
| C[C@@H]1[C@H](O)[C@@H](C)/C=C/C=C/C=C/C=C/C=C/C=C/C=C/[C@H](O[C@@H]2O[C@H](C)[C@@H](O)[C@H](N)[C@@H]2O)C[C@@H]2O[C@](O)(C[C@@H](O)C[C@@H](O)[C@H](O)CC[C@@H](O)C[C@@H](O)CC(=O)O[C@H]1C)C[C@H](O)[C@H]2C(=O)O [AMPHOTERICIN B] | – | – | – | – | – | – | – | – | – | – | – | 0.395 (≈ 0.427 µM) | 0.079 (≈ 0.0855 µM) | – | – | – | – | – | – |
| O=C(CCCCCCC(=O)Nc1ccccc1)NO [VORINOSTAT] | – | – | – | – | – | – | – | – | – | – | – | 51.7 (≈ 196 µM) | – | – | – | – | – | – | – |
| CC[C@H]1OC(=O)[C@H](C)C(=O)[C@H](C)[C@@H](O[C@@H]2O[C@H](C)C[C@H](N(C)Cc3ccc(-c4cn(CCCCCCCCC(=O)NO)nn4)cc3)[C@H]2O)[C@](C)(OC)C[C@@H](C)C2=NCCN3C(=O)O[C@@]1(C)[C@H]3[C@H]2C | 1.3 (≈ 1.36 µM) | 163.6 | – | 1920 | – | 290 | 2.48 | 2860 | 1.38 (≈ 1.45 µM) | 17.5 | 3.89 | 32.3 (≈ 33.9 µM) | 14.9 (≈ 15.6 µM) | 2.56 | > 10 | > 3.7 | > 3.5 | – | – |
| CC[C@H]1OC(=O)[C@H](C)C(=O)[C@H](C)[C@@H](O[C@@H]2O[C@H](C)C[C@H](N(C)Cc3ccc(-c4cn(CCCCCC(=O)NO)nn4)cc3)[C@H]2O)[C@](C)(OC)C[C@@H](C)C2=NCCN3C(=O)O[C@@]1(C)[C@H]3[C@H]2C | 0.897 (≈ 0.986 µM) | 7.77 | > 5.3 | 1180 | > 2.68 | 36 | 1.17 | 796 | 1.79 (≈ 1.97 µM) | 102 | 1.64 | – | – | 1.26 | > 10 | – | – | inactive | Not Active |
| N=C(N)c1ccc(OCCCCCOc2ccc(C(=N)N)cc2)cc1 [PENTAMIDINE] | – | – | – | – | – | – | – | – | – | – | – | 2.45 (≈ 7.2 µM) | 1.17 (≈ 3.44 µM) | – | – | – | – | – | – |
| CC[C@H]1OC(=O)[C@H](C)C(=O)[C@H](C)[C@@H](O[C@@H]2O[C@H](C)C[C@H](N(C)Cc3ccc(-c4cn(CCCCCCC(=O)NO)nn4)cc3)[C@H]2O)[C@](C)(OC)C[C@@H](C)C2=NCCN3C(=O)O[C@@]1(C)[C@H]3[C@H]2C | 0.137 (≈ 0.148 µM) | 1.03 | > 35 | 729 | > 36 | 10 | 0.66 | 545 | 0.133 (≈ 0.144 µM) | 529 | 0.82 | – | – | 0.75 | > 10 | – | – | inactive | Not Active |
| CC[C@H]1OC(=O)[C@H](C)C(=O)[C@H](C)[C@@H](O[C@@H]2O[C@H](C)C[C@H](N(C)Cc3ccc(-c4cn(CCCCCCCC(=O)NO)nn4)cc3)[C@H]2O)[C@](C)(OC)C[C@@H](C)C2=NCCN3C(=O)O[C@@]1(C)[C@H]3[C@H]2C | 1.32 (≈ 1.4 µM) | 104.2 | > 3.6 | 1710 | > 3.3 | 40 | 1.64 | 580 | 1.47 (≈ 1.57 µM) | – | 3.7 | 35.8 (≈ 38.2 µM) | 19.7 (≈ 21 µM) | 1.35 | > 10 | – | – | – | – |
